We go through nine compounds from ChEMBL document CHEMBL4330103, “Design, synthesis, and bioactivity evaluation of novel Bcl-2/HDAC dual-target inhibitors for the treatment of multiple myeloma” (Bioorg Med Chem Lett, 2019).

Active and inactive are the calls of the source. The calls are words filed in the database; no cut-off is given here.

One assay has as its system U-266. Put plainly: cells. The format is functional, cell-based. The settings on record: Homo sapiens, U-266, 72 h.
The test system of the next assay is RPMI-8226. Description: cells. Conditions: Homo sapiens, RPMI-8226, 72 h. The format is functional, cell-based.
Assay [1] concerns the target T1, Histone deacetylase 1 (Homo sapiens, UniProt Q13547). Description: Inhibition of full length recombinant human C-terminal FLAG-tagged HDAC1 expressed in sf9 cells preincubated for 5 mins followed by biotinylated H3K9-Ac substrate addition and measured after 60 mins by HTRF assay. (In general: TR-FRET usually uses a lanthanide donor and a delayed reading to cut background.)

Assay [2] has as its target T2, Protein deacetylase HDAC6 (Homo sapiens, UniProt Q9UBN7).
T2 sequence (Q9UBN7 whole entry): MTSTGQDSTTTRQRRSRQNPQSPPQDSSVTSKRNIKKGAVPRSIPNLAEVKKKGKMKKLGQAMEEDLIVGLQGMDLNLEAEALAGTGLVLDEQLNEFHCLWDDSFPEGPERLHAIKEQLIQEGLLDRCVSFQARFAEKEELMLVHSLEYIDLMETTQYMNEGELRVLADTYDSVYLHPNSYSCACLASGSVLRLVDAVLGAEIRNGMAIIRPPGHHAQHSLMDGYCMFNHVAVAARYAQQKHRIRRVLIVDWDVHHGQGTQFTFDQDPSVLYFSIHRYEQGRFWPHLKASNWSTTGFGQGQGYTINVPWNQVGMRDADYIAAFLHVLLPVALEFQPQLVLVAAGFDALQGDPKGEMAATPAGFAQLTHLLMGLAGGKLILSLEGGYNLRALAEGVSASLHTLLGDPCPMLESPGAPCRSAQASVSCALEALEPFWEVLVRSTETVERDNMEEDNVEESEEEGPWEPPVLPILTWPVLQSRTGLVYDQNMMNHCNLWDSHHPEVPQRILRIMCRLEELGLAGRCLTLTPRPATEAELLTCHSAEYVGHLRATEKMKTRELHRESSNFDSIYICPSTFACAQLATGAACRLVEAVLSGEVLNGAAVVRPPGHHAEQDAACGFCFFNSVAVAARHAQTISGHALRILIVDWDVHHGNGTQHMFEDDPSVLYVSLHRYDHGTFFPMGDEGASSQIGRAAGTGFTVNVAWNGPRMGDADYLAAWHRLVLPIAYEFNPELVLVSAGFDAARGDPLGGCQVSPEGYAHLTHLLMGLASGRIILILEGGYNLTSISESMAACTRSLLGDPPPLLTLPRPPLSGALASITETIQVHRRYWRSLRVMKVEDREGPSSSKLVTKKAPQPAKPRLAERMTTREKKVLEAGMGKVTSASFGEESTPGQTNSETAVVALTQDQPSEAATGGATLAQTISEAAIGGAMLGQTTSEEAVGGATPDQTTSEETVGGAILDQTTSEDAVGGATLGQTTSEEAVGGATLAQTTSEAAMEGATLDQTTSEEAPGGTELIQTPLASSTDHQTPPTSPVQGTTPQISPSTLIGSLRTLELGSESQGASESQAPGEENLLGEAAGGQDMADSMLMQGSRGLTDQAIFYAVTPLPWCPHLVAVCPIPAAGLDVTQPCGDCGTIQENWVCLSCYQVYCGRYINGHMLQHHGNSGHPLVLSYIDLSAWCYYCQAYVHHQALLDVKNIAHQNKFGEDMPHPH
Description: Inhibition of full length recombinant human N-terminal GST-tagged HDAC6 expressed in baculovirus infected sf9 cells preincubated for 5 mins followed by biotinylated H3K9-Ac substrate addition and measured after 60 mins by HTRF assay.

For assay [3], the target named is Apoptosis regulator Bcl-2 (Homo sapiens, UniProt P10415). Put plainly: Inhibition of FAM-Bid peptide binding to Bcl2 (unknown origin) by fluorescence polarization assay.
A further assay is filed under the species Homo sapiens. Put plainly: Selectivity index, ratio of IC50 for full length recombinant human C-terminal FLAG-tagged HDAC1 expressed in sf9 cells to IC50 for full length recombinant human N-terminal GST-tagged HDAC6 expressed in baculovirus infected sf9 cells.
Assay [4] deals with T3, Protein deacetylase HDAC6 (Homo sapiens) (UniProt Q9UBN7).
T3 sequence (whole entry): T2 sequence (Q9UBN7 whole entry)
Put plainly: Inhibition of HDAC6 in human RPMI8226 cells assessed as increase in acetylated-tubulin level at 10 uM after 24 hrs by Western blot analysis. In kind it is cell-based. Summed up: (§1)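 RPMI-8226 cells exposed to compound at 10 μM for 24 h. Acetylated histone H3 and acetylated tubulin were then detected by immunoblot with specific antibodies.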
In general terms: A western blot detects proteins with antibodies after separation by electrophoresis.

For assay [5], the target named is T1, Histone deacetylase 1. Put plainly: Inhibition of HDAC1 in human RPMI8226 cells assessed as increase in acetylated-H3 level at 10 uM after 24 hrs by Western blot analysis. The format is cell-based. The method, boiled down:
as §1

T1 sequence (Q13547 whole entry): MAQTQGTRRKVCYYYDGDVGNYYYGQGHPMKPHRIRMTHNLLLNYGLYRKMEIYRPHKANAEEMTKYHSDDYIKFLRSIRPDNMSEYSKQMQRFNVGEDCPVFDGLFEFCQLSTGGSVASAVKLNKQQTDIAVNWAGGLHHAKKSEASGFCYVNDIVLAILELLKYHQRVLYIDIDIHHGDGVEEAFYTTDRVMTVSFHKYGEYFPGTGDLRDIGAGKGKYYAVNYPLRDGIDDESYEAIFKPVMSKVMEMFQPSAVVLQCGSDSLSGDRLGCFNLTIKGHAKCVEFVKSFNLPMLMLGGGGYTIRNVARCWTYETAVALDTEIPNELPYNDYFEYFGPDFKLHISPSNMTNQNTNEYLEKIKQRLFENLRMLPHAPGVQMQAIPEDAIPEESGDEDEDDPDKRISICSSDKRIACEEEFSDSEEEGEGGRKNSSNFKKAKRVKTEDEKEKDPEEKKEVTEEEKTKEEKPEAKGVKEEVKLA
Apoptosis regulator Bcl-2, sequence (P10415 whole entry): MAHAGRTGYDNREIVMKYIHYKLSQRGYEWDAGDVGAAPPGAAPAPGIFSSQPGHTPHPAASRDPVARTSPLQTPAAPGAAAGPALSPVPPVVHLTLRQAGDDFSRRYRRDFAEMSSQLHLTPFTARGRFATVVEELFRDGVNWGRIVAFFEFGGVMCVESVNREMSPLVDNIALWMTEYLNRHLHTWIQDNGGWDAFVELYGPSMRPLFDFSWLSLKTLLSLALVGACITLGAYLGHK

For orientation: IC50 means the concentration needed to halve the response being measured. `O=C(CCCCCCNC(=O)c1cnc(N(c2ccccc2)c2ccccc2)nc1)NO` [RICOLINOSTAT]: the IC50 in the assay with U-266 came to 21200 nM; in the assay on RPMI-8226, 11000 nM.
The matching figures for `CC1(C)CCC(CN2CCN(c3ccc(C(=O)NS(=O)(=O)c4ccc(NCC5CCOCC5)c([N+](=O)[O-])c4)c(Oc4cnc5[nH]ccc5c4)c3)CC2)=C(c2ccc(Cl)cc2)C1` [VENETOCLAX]: 94000 nM and 2700 nM.
As to `CC1(C)CCC(CN2CCN(c3ccc(C(=O)NS(=O)(=O)c4ccc(NCCCCC(=O)NO)c([N+](=O)[O-])c4)c(Oc4cnc5[nH]ccc5c4)c3)CC2)=C(c2ccc(Cl)cc2)C1`, the IC50 (at Histone deacetylase 1 [1]; in assay [2]) was above 1000 nM each time.
Turning to `CC1(C)CCC(CN2CCN(c3ccc(C(=O)NS(=O)(=O)c4ccc(NCCCCCC(=O)NO)c([N+](=O)[O-])c4)c(Oc4cnc5[nH]ccc5c4)c3)CC2)=C(c2ccc(Cl)cc2)C1`, the IC50 came to 847 nM at Histone deacetylase 1 [1]; 28 nM in assay [2]; 27100 nM in the assay on U-266; 230 nM in assay [3]; 300 nM in the assay on RPMI-8226. For the same compound, the Ratio IC50 in the assay filed under Homo sapiens was above 10. In assay [4], the inhibition result is “Active”.
Take `CC1(C)CCC(CN2CCN(c3ccc(C(=O)NS(=O)(=O)c4ccc(NCCCC(=O)NO)c([N+](=O)[O-])c4)c(Oc4cnc5[nH]ccc5c4)c3)CC2)=C(c2ccc(Cl)cc2)C1`: the IC50 (on Histone deacetylase 1 [1]; in assay [2]) was above 1000 nM each time.
Regarding `CC1(C)CCC(CN2CCN(c3ccc(C(=O)NS(=O)(=O)c4ccc(NCCC(=O)NO)c([N+](=O)[O-])c4)c(Oc4cnc5[nH]ccc5c4)c3)CC2)=C(c2ccc(Cl)cc2)C1`, the IC50 (at Histone deacetylase 1 [1]; in assay [2]) was above 1000 nM in each case.
Turning to `CC1(C)CCC(CN2CCN(c3ccc(C(=O)NS(=O)(=O)c4ccc(NCCCCCCCC(=O)NO)c([N+](=O)[O-])c4)c(Oc4cnc5[nH]ccc5c4)c3)CC2)=C(c2ccc(Cl)cc2)C1`, the IC50 at Histone deacetylase 1 [1] worked out at 281 nM; in assay [2], 19 nM; in the assay with U-266, 8700 nM; in assay [3], 250 nM; in the assay with RPMI-8226, 200 nM. In the assay listed under Homo sapiens, the Ratio IC50 was above 10. The inhibition entry (on Histone deacetylase 1 [5]; in assay [4]) was “Active” each time.
As for `CC1(C)CCC(CN2CCN(c3ccc(C(=O)NS(=O)(=O)c4ccc(NCCCCCCC(=O)NO)c([N+](=O)[O-])c4)c(Oc4cnc5[nH]ccc5c4)c3)CC2)=C(c2ccc(Cl)cc2)C1`, the IC50 at Histone deacetylase 1 [1] is 665 nM; in assay [2], 28 nM; in the assay on U-266 it was 9800 nM; in assay [3] it was 240 nM; with RPMI-8226, 300 nM. Moreover, the Ratio IC50 in the assay filed under Homo sapiens is above 10. Also, the inhibition result in assay [4] was “Active”.
For the compound `CC1(C)CCC(CN2CCN(c3ccc(C(=O)NS(=O)(=O)c4ccc(NCC(=O)NO)c([N+](=O)[O-])c4)c(Oc4cnc5[nH]ccc5c4)c3)CC2)=C(c2ccc(Cl)cc2)C1`, the IC50 (on Histone deacetylase 1 [1]; in assay [2]) was above 1000 nM each time.
